S100A4 inh HTS: S100A4-myosin IIA interaction inhibition; 360,000 tested, 0.14% active; inhibition, % at 10.7 µM; AID 652163; S100A4/TAMRA-MyoIIA peptide fluorescence polarization; P26447;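 active means mean inhibition of at least 70% across replicates, with every replicate also reaching that level; inconclusive means mean inhibition reaches 70% but some replicates fall short; inactive means mean inhibition below 70%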
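Compound dosing: one dose per compound; test system: human S100A4 monomer with TAMRA-labelled myosin IIA peptide; probe or stimulus: TAMRA-labelled myosin IIA heavy-chain peptide probe, 5 nM; medium: HEPES buffer with Ca2+, pH 7.2; schedule: 5 min incubation before reading; benchmarks: neutral control DMSO, positive control TFP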
CaV13 ICDI inh: Primary screen for inhibitors of IQ motif and Ca2+-dependent inactivation inhibitor domain binding in CACNA1D, Förster resonance energy transfer in living cells, … | inhibition, % at 12.3 µM | AID 743397 | 340,000 tested, 0.098% active | HEK cells, CFP/YFP FRET ICDI-IQ, plate reader, 10 min; percent FRET-ratio fall versus neutral wells;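 active means mean replicate inhibition of at least 30% and at least 1% of replicates passing that level; inconclusive means only one of the two criteria is met; inactive means neither criterion is met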;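 further: 0% = median of the neutral control wells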
SIRT5 inh: blocks human SIRT5 desuccinylation of peptide; Purified SirT5, succinyl-peptide AMC, trypsin-coupled fluorescence; AID 652115; 330,000 tested, 1.1% active; inhibition, % at 15 µM; in the data active means inhibition above about 15%; inconclusive means no clear call, values can overlap the other calls
DENV2 CPE rescue: DENV2-induced cell death inhibition; DENV2-infected cells, cytopathic effect rescue, plate reader; CPE inhibition, % at 9.99 µM; 350,000 tested, 1.7% active; AID 651640; in the data active means CPE inhibition above about 20%, passing the limit was not always enough; inconclusive means no clear call, values can overlap the other calls; tested in BHK-21 cells;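 further: 0% = median of neutral control wells and 100% = median of positive control wells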
MLL AF4-AF9 inh: blocks AF4 peptide binding to human AF9; P42568; 350,000 tested, 0.47% active; inhibition, % at 10 µM; AlphaScreen, biotin-AF4 peptide binding to FLAG-AF9; AID 651704;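 active means every replicate reaching a set inhibition limit, whatever the replicate mean, cut at about 25% in these data; inconclusive means mean inhibition reaches that limit but some replicates miss it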;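 further: 0% = plate neutral control median and 100% = total signal loss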
Target sequence (P42568 whole entry, looked up): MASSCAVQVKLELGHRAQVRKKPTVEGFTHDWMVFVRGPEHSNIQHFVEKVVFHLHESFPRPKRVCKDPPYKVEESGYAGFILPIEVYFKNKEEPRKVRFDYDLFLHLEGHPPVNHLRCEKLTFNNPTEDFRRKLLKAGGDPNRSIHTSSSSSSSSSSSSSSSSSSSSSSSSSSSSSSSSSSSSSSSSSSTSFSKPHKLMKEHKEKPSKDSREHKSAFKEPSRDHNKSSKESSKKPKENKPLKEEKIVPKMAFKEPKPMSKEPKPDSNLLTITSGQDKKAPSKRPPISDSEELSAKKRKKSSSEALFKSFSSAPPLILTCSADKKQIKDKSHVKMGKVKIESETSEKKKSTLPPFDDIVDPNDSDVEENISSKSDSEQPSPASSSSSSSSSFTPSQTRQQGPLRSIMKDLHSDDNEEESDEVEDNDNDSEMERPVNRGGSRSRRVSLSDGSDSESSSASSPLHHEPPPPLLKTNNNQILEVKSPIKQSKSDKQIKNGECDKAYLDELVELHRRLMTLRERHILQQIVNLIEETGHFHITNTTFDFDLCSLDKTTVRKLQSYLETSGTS
An asterisk follows results filed as active; ? = inconclusive; · = no result shown; ! = not confirmed by another sample. Hits are enriched below; roughly 2.7% of the tested compounds scored in any of these assays.

SMILES	S100A4 inh HTS	CaV13 ICDI inh	SIRT5 inh	DENV2 CPE rescue	MLL AF4-AF9 inh
CCCCn1c(SCC(=O)Nc2nc(C)cs2)nnc1-c1cccnc1	0	-7	17*	-1	5
Cc1c(NC(=O)Cc2cccs2)cccc1[N+](=O)[O-]	3	-6	-7	·	0
C[C@@H]1CN([C@@H](C)CO)C(=O)c2cc(/C=C/c3ccccc3)cnc2O[C@@H]1CN(C)C(=O)c1ccncc1	-7	·	-15	5	1
C[C@@H]1CN([C@@H](C)CO)C(=O)c2c(c3ccccc3n2C)-c2ccccc2CO[C@H]1CN(C)C(=O)Nc1cccc(Cl)c1Cl	4	·	-5	40*	5
Cc1ccc(S(=O)(=O)N2[C@@H](c3ccc(C(C)(C)C)cc3)C(C(=O)O)=CC[C@H]2c2cccc(Cl)c2)cc1	-7	-5	12	3	-5
Cc1ccc([C@@H]2C[C@H]3[C@@H](CN2S(=O)(=O)c2ccc(C)cc2)C(=O)C[C@@H](c2ccccc2)N3S(=O)(=O)c2ccc(C)cc2)cc1	4	-4	-4	15	-2
O=C(NCCN1CCCC1)[C@H]1N[C@H]2c3ccc(-c4ccccc4)c(=O)n3C[C@H]2[C@@H]1CO	1	·	-13	85*	7
C[C@H](CO)N1C[C@H](C)[C@@H](CN(C)C(=O)c2ccncc2)Oc2ncc(C#C[C@@H](C)O)cc2C1=O	48	·	4	-7	-1
CN1CCN(C(=O)C[C@@H]2CC[C@H]3[C@H](COc4ccc(NC(=O)c5ccc(F)c(F)c5)cc4C(=O)N3C)O2)CC1	-31	·	3	3	0
COC(=O)c1ccc2nc(-c3ccc(F)cc3)c(Cc3ccccc3OC)n2c1	-7	-9	14	50*	0
COc1cccc(C2NC(=S)NC(C)=C2C(C)=O)c1 (configuration not stated)	0	·	2	57*	·
C[C@@H]1CN([C@@H](C)CO)S(=O)(=O)c2ccc(-c3cncnc3)cc2O[C@@H]1CN(C)Cc1ccccn1	5	·	-4	-5	-3
CO[C@@H]1CN(C)C(=O)c2cc(NC(=O)NC(C)C)ccc2OC[C@H](C)N(S(C)(=O)=O)C[C@H]1C	6	·	-3	-13	-12
O=C(c1ccccn1)N1C[C@@H]2[C@H](c3ccccc31)[C@@H](CO)N2C(=O)c1ccccn1	·	·	·	69*	·
COc1cccc(NC(=O)CN(C)C(=O)CCCc2c[nH]c3ccccc23)c1	12	-5	-5	-4	4
COc1ccc(NC(=O)Nc2ccc3c(c2)C(=O)N([C@H](C)CO)C[C@H](C)[C@@H](CN(C)C(=O)NC2CCCCC2)O3)cc1	-3	-7	-3	39*!	-1
CC1=CC(=O)C(Sc2ccc(C)cc2)=CC1=O	6	-13	7	95*	1
COc1ccccc1-c1cn(CC[C@@H]2CC[C@@H](NC(=O)c3ccccc3F)[C@@H](CO)O2)nn1	2	·	0	-5	-2
C/C=C/c1cnc2c(c1)C(=O)N([C@@H](C)CO)C[C@H](C)[C@@H](CN(C)C(=O)NC1CCCC1)O2	0	·	17*	-1	-2
CCN(CC)S(=O)(=O)c1ccc(N2CCOCC2)c(NC(=O)c2cc(C)cc(C)c2)c1	·	-3	·	·	·
CO[C@H]1CN(C)C(=O)c2ccc(NS(C)(=O)=O)cc2OC[C@H](C)N(CC2CCOCC2)C[C@H]1C	-11	·	-4	8	-3
C[C@@H]1CN([C@@H](C)CO)C(=O)c2cccc(NS(=O)(=O)c3cn(C)cn3)c2O[C@H]1CN(C)Cc1ccc(C(F)(F)F)cc1	6	·	21*	-1	-2
NC(=O)NCC#Cc1ccc2c(c1)[C@]1(C(=O)N2)[C@H](c2ccc(OCCO)cc2)N2[C@H](c3ccccc3)[C@H](c3ccccc3)OC(=O)[C@H]2[C@@H]1C(=O)O	-19	·	3	13	1
COCC#Cc1ccc([C@@H]2[C@H](C#N)N(C(=O)c3cccnc3)[C@H]2CO)cc1	-5	·	2	-3	-1
CCNC(=O)C[C@H]1CC[C@H]2[C@@H](COc3ccc(NC(=O)c4ccc(F)c(F)c4)cc3C(=O)N2C)O1	-6	·	-3	-9	0
SMILES	S100A4 inh HTS	CaV13 ICDI inh	SIRT5 inh	DENV2 CPE rescue	MLL AF4-AF9 inh
Cc1cccc(S(=O)(=O)N2CCCCN3[C@@H](CO)[C@H](c4ccc(-c5ccccc5)cc4)[C@@H]3C2)c1	8	·	22*	-1	-2
NCC(O)CN(c1ccccc1)c1ccccc1 (configuration not stated)	-23	-4	38*	-2	2
COCC(=O)Nc1ccc2c(c1)[C@@H]1C[C@H](CC(=O)NCc3ccccc3)O[C@@H](CO)[C@@H]1O2	-1	-3	-2	-2	1
CN(Cc1ccccc1)S(=O)(=O)c1ccc(Cl)c(C(=O)O)c1	2	-5	-8	0	-16
Cc1ccc(S(=O)(=O)NCC[C@@H]2CC[C@@H](NC(=O)CC3CC3)[C@H](CO)O2)cc1	12	·	1	-1	0
C[C@H](CO)N1C[C@H](C)[C@@H](CN(C)Cc2ccc(Cl)c(Cl)c2)Oc2ccc(NC(=O)CCCCCC(=O)Nc3ccccc3N)cc2CC1=O	1	·	26*	-6	3
C[C@H]1CN([C@@H](C)CO)C(=O)Cc2cc(NC(=O)CCCCCC(=O)Nc3ccccc3N)ccc2O[C@@H]1CN(C)Cc1ccc(-c2ccccc2)cc1	0	·	-2	-19	-1
CCCNC(=O)C[C@@H]1CC[C@@H]2[C@H](COC[C@@H](O)CN2C(=O)CC)O1	-7	·	-3	3	-2
CC(=O)N(C)C[C@H]1Oc2cc(C#CC3CCCCC3)ccc2S(=O)(=O)N([C@H](C)CO)C[C@@H]1C	-7	·	13	6	17
COCC(=O)Nc1ccc2c(c1)[C@H]1C[C@@H](CC(=O)NCc3cc(F)ccc3F)O[C@@H](CO)[C@H]1O2	·	·	·	38*	·
CC1(Cc2cccc(F)c2)C(=O)Nc2ccc(-c3cccnc3)cc21 (configuration not stated)	4	-9	·	54*	2
O=C(C[C@H]1C=C[C@@H](NS(=O)(=O)c2ccc(F)cc2)[C@H](CO)O1)NC1CCCCC1	2	·	2	·	0
O=C(Nc1ccc2c(c1)[C@@H]1C[C@H](CC(=O)N3CCCCC3)O[C@@H](CO)[C@@H]1O2)NC1CCCCC1	16	·	4	32*	-2
C[C@@H]1CCCCO[C@H](CN(C)C(=O)C2CCCCC2)[C@@H](C)CN([C@H](C)CO)C(=O)c2cc(NC(=O)c3ccncc3)ccc2O1	-1	·	-2	-2	-6
C[C@@H]1CN([C@H](C)CO)C(=O)Cc2cc(NS(=O)(=O)c3ccccc3)ccc2O[C@H]1CN(C)Cc1ccc(-c2ccccc2)cc1	7	·	15*	0	-4
CCNC(=O)Nc1ccc2c(c1)C(=O)N(C)[C@H]1CC[C@@H](CC(=O)NC3CCCCC3)O[C@@H]1CO2	3	·	-2	27*	-4
CNC(=O)C[C@H]1CC[C@H]2[C@@H](COc3ccc(NC(=O)c4ccc(F)c(F)c4)cc3C(=O)N2C)O1	2	·	3	52*	-1
CCCc1cn(CC[C@@H]2CC[C@@H](NS(=O)(=O)c3ccc(-c4ccccc4)cc3)[C@@H](CO)O2)nn1	2	·	2	16	-1

Bioassay records from PubChem BioAssay.
